Source: ChEMBL document CHEMBL1141440, “Sesquiterpene lactones from the roots of Ferula varia and their cytotoxic activity” (J Nat Prod, 2007)
≈ marks a conversion by molar mass, not a printed value.

Assays:
MCF7 = assay: Cytotoxicity against human MCF7 cells; type: functional, cell-based
Outline: (§1)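 MCF7 breast and COLO205 colon carcinoma cells were cultured in RPMI1640 with 10% FBS at 37 °C in humidified 5% CO2-95% air. Cytotoxicity was read as IC50 in µg/mL.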

COLO 205 = assay: Cytotoxicity against human COLO205 cells; type: functional, cell-based; outline: as §1
[1] = Cytotoxicity against doxorubicin-resistant human K562/Adr cells; type: functional, cell-based
Outline: (§2)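 K562/Adr cells, a doxorubicin-resistant leukemia line, were grown in RPMI1640 with 10% FBS and 0.5 µM doxorubicin at 37 °C under humidified 5% CO2. Cytotoxicity was expressed as IC50 in µg/mL.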

K562 = assay: Cytotoxicity against multidrug-resistant human K562 cells; type: functional, cell-based; details: in the assay text read “human K562 cells” for “multidrug-resistant human K562 cells”; outline: as §2
KB = assay: Cytotoxicity against human KB cells; type: functional, cell-based
Outline: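 KB human epidermoid carcinoma cells were grown in DMEM with 10% FBS at 37 °C under humidified 5% CO2. Cytotoxicity was given as IC50 in µg/mL.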

[2] = Cytotoxicity against multidrug-resistant human KB-C2 cells; type: functional, cell-based
Outline: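 KB-C2, a multidrug-resistant KB subline, was maintained in DMEM with 10% FBS and 5 µM colchicine at 37 °C under humidified 5% CO2. Cytotoxicity was reported as IC50 in µg/mL.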

[3] = target: ATP-dependent translocase ABCB1 (Homo sapiens, UniProt P08183); assay: Effect on P-glycoprotein expressed in KB-C2 cells assessed as increase in accumulation of rhodamine 123 at 50 uM; type: cell-based; details: kb-c2, 50 µM
Outline: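 For P-gp substrate accumulation, KB-C2 cells were incubated 2 h with 20 µM rhodamine 123 plus sample, then washed and lysed in 0.1% Triton X-100 in PBS. Retained fluorescence was measured and accumulation expressed as a percentage increase.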

[4] = Cytotoxicity against multidrug-resistant human KB-C2 cells in presence of 2.5 uM colchicine; type: functional, cell-based
Outline: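 KB-C2 cells were kept in DMEM with 10% FBS and 5 µM colchicine, then tested for cytotoxicity with 2.5 µM colchicine added during exposure to samples. IC50 was given in µg/mL.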

Sequence of ATP-dependent translocase ABCB1 (P08183 whole entry): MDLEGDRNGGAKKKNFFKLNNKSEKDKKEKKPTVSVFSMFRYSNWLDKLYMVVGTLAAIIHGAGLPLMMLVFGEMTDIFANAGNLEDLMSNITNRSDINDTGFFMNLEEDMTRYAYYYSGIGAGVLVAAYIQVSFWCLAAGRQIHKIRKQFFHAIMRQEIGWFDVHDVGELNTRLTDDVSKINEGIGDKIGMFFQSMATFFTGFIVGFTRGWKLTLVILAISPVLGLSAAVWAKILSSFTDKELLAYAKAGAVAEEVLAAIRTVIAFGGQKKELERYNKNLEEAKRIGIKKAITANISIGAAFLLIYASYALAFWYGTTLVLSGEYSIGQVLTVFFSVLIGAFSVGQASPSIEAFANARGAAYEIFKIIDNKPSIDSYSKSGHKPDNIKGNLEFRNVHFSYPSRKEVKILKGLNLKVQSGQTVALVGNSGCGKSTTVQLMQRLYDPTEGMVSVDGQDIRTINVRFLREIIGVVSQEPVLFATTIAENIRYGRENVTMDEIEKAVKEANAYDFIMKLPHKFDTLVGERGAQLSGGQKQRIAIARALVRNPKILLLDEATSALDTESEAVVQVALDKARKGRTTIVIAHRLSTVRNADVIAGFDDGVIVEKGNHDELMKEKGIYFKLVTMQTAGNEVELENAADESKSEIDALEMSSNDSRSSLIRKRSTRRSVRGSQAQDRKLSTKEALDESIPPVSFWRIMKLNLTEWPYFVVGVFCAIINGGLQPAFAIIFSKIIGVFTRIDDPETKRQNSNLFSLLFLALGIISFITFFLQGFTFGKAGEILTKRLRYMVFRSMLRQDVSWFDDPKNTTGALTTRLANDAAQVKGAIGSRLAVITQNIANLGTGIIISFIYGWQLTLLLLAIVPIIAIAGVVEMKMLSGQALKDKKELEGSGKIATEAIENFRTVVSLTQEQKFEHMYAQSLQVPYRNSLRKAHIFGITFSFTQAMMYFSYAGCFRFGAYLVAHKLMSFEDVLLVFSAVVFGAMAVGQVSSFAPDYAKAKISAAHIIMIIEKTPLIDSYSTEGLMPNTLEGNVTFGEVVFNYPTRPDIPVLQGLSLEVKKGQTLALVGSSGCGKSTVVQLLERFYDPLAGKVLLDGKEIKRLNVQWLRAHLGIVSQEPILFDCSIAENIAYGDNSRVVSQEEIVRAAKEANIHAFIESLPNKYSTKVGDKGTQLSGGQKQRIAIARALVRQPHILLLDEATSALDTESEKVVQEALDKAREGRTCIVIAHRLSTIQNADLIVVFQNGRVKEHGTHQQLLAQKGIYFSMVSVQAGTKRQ

| Compound | IC50 (MCF7) [µg/mL] | IC50 (COLO 205) [µg/mL] | IC50 [1] [µg/mL] | IC50 (K562) [µg/mL] | IC50 (KB) [µg/mL] | IC50 [2] [µg/mL] | Activity [3] [%] | IC50 [4] [µg/mL] |
| --- | --- | --- | --- | --- | --- | --- | --- | --- |
| C=C1[C@@H](OC(=O)C(C)CC)C=C[C@@]2(C)CC[C@@H]3[C@@H](OC(=O)[C@@H]3C)[C@H]12 (some centres not stated) | > 100 | > 100 | > 100 | > 100 | > 100 | > 100 | – | – |
| C=C1C=C[C@@H](OC(=O)/C(C)=C/C)[C@@]2(C)CC[C@@H]3[C@@H](OC(=O)[C@]3(C)O)[C@H]12 | > 100 | > 100 | > 100 | > 100 | > 100 | > 100 | – | – |
| C=C1[C@H]2O[C@H]2[C@@H](OC(=O)/C(C)=C/C)[C@@]2(C)CC[C@@H]3[C@@H](OC(=O)[C@@]3(O)COC(=O)/C(C)=C\C)[C@H]12 | > 100 | > 100 | > 100 | > 100 | 91.4 (≈ 198 µM) | 98 (≈ 213 µM) | 169 | 48.3 |
| C/C=C(\C)C(=O)O[C@H]1C[C@](C)(O)C2CC=C(C)[C@H]2[C@@H]2OC(=O)[C@H](C)[C@@H]21 (some centres not stated) | > 100 | > 100 | > 100 | > 100 | > 100 | > 100 | 114 | 25.4 |
| C=C1C(=O)O[C@@H]2[C@H]1CC[C@]1(C)[C@H](OC(=O)/C(C)=C/C)C=CC(=C)[C@@H]21 [DEHYDROOOPODIN] | – | – | > 100 | 36.8 (≈ 112 µM) | 46.1 (≈ 140 µM) | 56.9 (≈ 173 µM) | – | 55.8 |
| COc1cccc2c1C(=O)c1c(O)c3c(c(O)c1C2=O)C[C@@](O)(C(=O)CO)C[C@@H]3O[C@H]1C[C@H](N)[C@H](O)[C@H](C)O1 [DOXORUBICIN] | – | – | 15.3 (≈ 28.1 µM) | 0.45 (≈ 0.828 µM) | 0.22 (≈ 0.405 µM) | > 100 | – | – |
| C=C1C=C[C@@H](OC(=O)/C(C)=C/C)[C@@]2(C)CC[C@@H]3[C@@H](OC(=O)[C@@H]3C)[C@H]12 [OOPODIN] | – | – | 25.4 (≈ 76.9 µM) | 35.1 (≈ 106 µM) | 34.7 (≈ 105 µM) | 24.7 (≈ 74.8 µM) | – | 13.8 |
